Experimental data published in ChEMBL document CHEMBL1821594, “Synthesis and anticancer evaluation of novel 2-cyclopropylimidazo[2,1-b][1,3,4]-thiadiazole derivatives” (2011).

Columns and labels:
Assay type in all cases: functional
CCRF-CEM = assay: Antitumor activity against human CCRF-CEM cells after 48 hrs by SRB assay
Method in brief: (§1)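 Cells grown in RPMI 1640 with 5% FBS and 2 mM L-glutamine and seeded at 5000–40,000 cells/well according to doubling time. They were preincubated 24 h at 37 °C, 5% CO2, then exposed to DMSO-solubilized compound for 48 h. Adherent cells were fixed with cold TCA (10% final), suspension cells with 16% final. Stained with 0.4% SRB; absorbance at 515 nm. Percent growth calculated against time-zero and control plates.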

UACC-257 = assay: Antitumor activity against human UACC257 cells after 48 hrs by SRB assay; settings: UACC-257, 48 h
Method in brief: (§2)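 NCI-60 protocol. Cells were grown in RPMI 1640 with 5% FBS and 2 mM L-glutamine, plated at 5000–40,000 cells/well, and preincubated 24 h at 37 °C, 5% CO2. Time-zero plates were TCA-fixed. Compounds were in DMSO and incubated 48 h. Fixation used cold TCA (final 16% for suspension SR; final 10% for adherent lines 2-7). Plates were stained with 0.4% SRB in 1% acetic acid, solubilized in 10 mM Tris base, and read at 515 nm. Percent growth was calculated from Tz, C and Ti.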

OVCAR-8 = assay: Antitumor activity against human OVCAR8 cells after 48 hrs by SRB assay; settings: OVCAR-8, 48 h; method in brief: as §1
786-0 = assay: Antitumor activity against human 786-0 cells after 48 hrs by SRB assay; settings: 786-0, 48 h; method in brief: as §1
CAKI-1 = assay: Antitumor activity against human Caki1 cells after 48 hrs by SRB assay; settings: CAKI-1, 48 h; method in brief: as §1
UO-31 = assay: Antitumor activity against human UO31 cells after 48 hrs by SRB assay; settings: UO-31, 48 h; method in brief: as §2
DU-145 = assay: Antitumor activity against human DU145 cells after 48 hrs by SRB assay; settings: DU-145, 48 h; method in brief: as §1
MCF7 = assay: Antitumor activity against human MCF7 cells after 48 hrs by SRB assay; settings: MCF7, 48 h; method in brief: as §1
MDA-MB-231 = assay: Antitumor activity against human MDA-MB-231 cells after 48 hrs by SRB assay; settings: MDA-MB-231, 48 h; method in brief: as §1
T47D = assay: Antitumor activity against human T47D cells after 48 hrs by SRB assay; method in brief: as §2
MDA-MB-468 = assay: Antitumor activity against human MDA-MB-468 cells after 48 hrs by SRB assay; settings: MDA-MB-468, 48 h; method in brief: as §1
NCI-H322M = assay: Antitumor activity against human NCI-H322M cells after 48 hrs by SRB assay; method in brief: as §1
RPMI-8226 = assay: Antitumor activity against human RPMI8226 cells after 48 hrs by SRB assay; settings: RPMI-8226, 48 h; method in brief: as §1
SR = assay: Antitumor activity against human SR cells after 48 hrs by SRB assay; method in brief: as §2
A549 = assay: Antitumor activity against human A549 cells after 48 hrs by SRB assay; settings: A549, 48 h; method in brief: as §1
NCI-H226 = assay: Antitumor activity against human NCI-H226 cells after 48 hrs by SRB assay; settings: NCI-H226, 48 h; method in brief: as §1
NCI-H23 = assay: Antitumor activity against human NCI-H23 cells after 48 hrs by SRB assay; settings: NCI-H23, 48 h; method in brief: as §1
NCI-H460 = assay: Antitumor activity against human NCI-H460 cells after 48 hrs by SRB assay; settings: NCI-H460, 48 h; method in brief: as §1
NCI-H522 = assay: Antitumor activity against human NCI-H522 cells after 48 hrs by SRB assay; settings: NCI-H522, 48 h; method in brief: as §1
HCC 2998 = assay: Antitumor activity against human HCC2998 cells after 48 hrs by SRB assay; settings: HCC 2998, 48 h; method in brief: as §1
HCT-116 = assay: Antitumor activity against human HCT116 cells after 48 hrs by SRB assay; settings: HCT-116, 48 h; method in brief: as §1
HCT-15 = assay: Antitumor activity against human HCT15 cells after 48 hrs by SRB assay; settings: HCT-15, 48 h; method in brief: as §1
HT-29 = assay: Antitumor activity against human HT-29 cells after 48 hrs by SRB assay; settings: HT-29, 48 h; method in brief: as §1
KM12 = assay: Antitumor activity against human KM12 cells after 48 hrs by SRB assay; settings: KM12, 48 h; method in brief: as §1
SF-268 = assay: Antitumor activity against human SF268 cells after 48 hrs by SRB assay; settings: SF-268, 48 h; method in brief: as §1
Malme-3M = assay: Antitumor activity against human MALME-3M cells after 48 hrs by SRB assay; method in brief: as §1
M14 = assay: Antitumor activity against human M14 cells after 48 hrs by SRB assay; settings: M14, 48 h; method in brief: as §1
MDA-MB-435 = assay: Antitumor activity against human MDA-MB-435 cells after 48 hrs by SRB assay; settings: MDA-MB-435, 48 h; method in brief: as §1
SK-MEL-2 = assay: Antitumor activity against human SK-MEL-2 cells after 48 hrs by SRB assay; settings: SK-MEL-2, 48 h; method in brief: as §1
[1] = read-out: LC50 (the source's name)

**Q.** `Clc1ccc(-c2nc3sc(C4CC4)nn3c2Br)cc1` was tested. Which GI50 (CCRF-CEM) did it give?
**A.** 3.66 µM

**Q.** And the TGI (CCRF-CEM)?
**A.** > 100 µM

**Q.** What about the CC50 (CCRF-CEM; [1]) of the same compound?
**A.** > 100 µM

**Q.** And the GI50 (UACC-257)?
**A.** 4.14 µM

**Q.** And the TGI (UACC-257)?
**A.** > 100 µM

**Q.** And the CC50 (UACC-257; [1])?
**A.** > 100 µM

**Q.** What about the GI50 (OVCAR-8) of the same compound?
**A.** 5.76 µM

**Q.** What about the TGI (OVCAR-8) of the same compound?
**A.** > 100 µM

**Q.** What about the CC50 (OVCAR-8; [1]) of the same compound?
**A.** > 100 µM

**Q.** What about the GI50 (786-0) of the same compound?
**A.** 13.6 µM

**Q.** And the TGI (786-0)?
**A.** > 100 µM

**Q.** What about the CC50 (786-0; [1]) of the same compound?
**A.** > 100 µM

**Q.** And the GI50 (CAKI-1)?
**A.** 9.69 µM

**Q.** What about the TGI (CAKI-1) of the same compound?
**A.** > 100 µM

**Q.** What about the CC50 (CAKI-1; [1]) of the same compound?
**A.** > 100 µM

**Q.** What about the GI50 (UO-31) of the same compound?
**A.** 16.4 µM

**Q.** And the TGI (UO-31)?
**A.** > 100 µM

**Q.** What about the CC50 (UO-31; [1]) of the same compound?
**A.** > 100 µM

**Q.** And the GI50 (DU-145)?
**A.** 19.2 µM

**Q.** What about the TGI (DU-145) of the same compound?
**A.** > 100 µM

**Q.** And the CC50 (DU-145; [1])?
**A.** > 100 µM

**Q.** What about the GI50 (MCF7) of the same compound?
**A.** 8.18 µM

**Q.** What about the TGI (MCF7) of the same compound?
**A.** > 100 µM

**Q.** And the CC50 (MCF7; [1])?
**A.** > 100 µM

**Q.** What about the GI50 (MDA-MB-231) of the same compound?
**A.** 6.59 µM

**Q.** And the TGI (MDA-MB-231)?
**A.** > 100 µM

**Q.** What about the CC50 (MDA-MB-231; [1]) of the same compound?
**A.** > 100 µM

**Q.** And the GI50 (T47D)?
**A.** 4.49 µM

**Q.** And the TGI (T47D)?
**A.** 73.5 µM

**Q.** And the CC50 (T47D; [1])?
**A.** > 100 µM

**Q.** What about the GI50 (MDA-MB-468) of the same compound?
**A.** 2.95 µM

**Q.** And the TGI (MDA-MB-468)?
**A.** > 100 µM

**Q.** And the CC50 (MDA-MB-468; [1])?
**A.** > 100 µM

**Q.** What about the GI50 (NCI-H322M) of the same compound?
**A.** 43.4 µM

**Q.** And the TGI (NCI-H322M)?
**A.** > 100 µM

**Q.** What about the CC50 (NCI-H322M; [1]) of the same compound?
**A.** > 100 µM

**Q.** What about the GI50 (RPMI-8226) of the same compound?
**A.** 3.22 µM

**Q.** And the TGI (RPMI-8226)?
**A.** > 100 µM

**Q.** What about the CC50 (RPMI-8226; [1]) of the same compound?
**A.** > 100 µM

**Q.** What about the GI50 (SR) of the same compound?
**A.** 2.9 µM

**Q.** And the TGI (SR)?
**A.** > 100 µM

**Q.** What about the CC50 (SR; [1]) of the same compound?
**A.** > 100 µM

**Q.** What about the GI50 (A549) of the same compound?
**A.** 7.42 µM

**Q.** What about the TGI (A549) of the same compound?
**A.** > 100 µM

**Q.** What about the CC50 (A549; [1]) of the same compound?
**A.** > 100 µM

**Q.** What about the GI50 (NCI-H226) of the same compound?
**A.** 4.99 µM

**Q.** What about the TGI (NCI-H226) of the same compound?
**A.** > 100 µM

**Q.** And the CC50 (NCI-H226; [1])?
**A.** > 100 µM

**Q.** What about the GI50 (NCI-H23) of the same compound?
**A.** 5.1 µM

**Q.** What about the TGI (NCI-H23) of the same compound?
**A.** > 100 µM

**Q.** And the CC50 (NCI-H23; [1])?
**A.** > 100 µM

**Q.** What about the GI50 (NCI-H460) of the same compound?
**A.** 5.25 µM

**Q.** What about the TGI (NCI-H460) of the same compound?
**A.** > 100 µM

**Q.** What about the CC50 (NCI-H460; [1]) of the same compound?
**A.** > 100 µM

**Q.** What about the GI50 (NCI-H522) of the same compound?
**A.** 5.31 µM

**Q.** And the TGI (NCI-H522)?
**A.** 55.4 µM

**Q.** And the CC50 (NCI-H522; [1])?
**A.** > 100 µM

**Q.** What about the GI50 (HCC 2998) of the same compound?
**A.** 8.19 µM

**Q.** And the TGI (HCC 2998)?
**A.** > 100 µM

**Q.** What about the CC50 (HCC 2998; [1]) of the same compound?
**A.** > 100 µM

**Q.** What about the GI50 (HCT-116) of the same compound?
**A.** 2.96 µM

**Q.** And the TGI (HCT-116)?
**A.** > 100 µM

**Q.** What about the CC50 (HCT-116; [1]) of the same compound?
**A.** > 100 µM

**Q.** And the GI50 (HCT-15)?
**A.** 2.02 µM

**Q.** What about the TGI (HCT-15) of the same compound?
**A.** > 100 µM

**Q.** What about the CC50 (HCT-15; [1]) of the same compound?
**A.** > 100 µM

**Q.** And the GI50 (HT-29)?
**A.** 6.12 µM

**Q.** And the TGI (HT-29)?
**A.** > 100 µM

**Q.** And the CC50 (HT-29; [1])?
**A.** > 100 µM

**Q.** And the GI50 (KM12)?
**A.** 3.77 µM

**Q.** What about the TGI (KM12) of the same compound?
**A.** > 100 µM

**Q.** And the CC50 (KM12; [1])?
**A.** > 100 µM

**Q.** What about the GI50 (SF-268) of the same compound?
**A.** 19.3 µM

**Q.** What about the TGI (SF-268) of the same compound?
**A.** > 100 µM

**Q.** What about the CC50 (SF-268; [1]) of the same compound?
**A.** > 100 µM

**Q.** And the GI50 (Malme-3M)?
**A.** 8.79 µM

**Q.** What about the TGI (Malme-3M) of the same compound?
**A.** > 100 µM

**Q.** What about the CC50 (Malme-3M; [1]) of the same compound?
**A.** > 100 µM

**Q.** What about the GI50 (M14) of the same compound?
**A.** 7.7 µM

**Q.** What about the TGI (M14) of the same compound?
**A.** > 100 µM

**Q.** What about the CC50 (M14; [1]) of the same compound?
**A.** > 100 µM

**Q.** What about the GI50 (MDA-MB-435) of the same compound?
**A.** 6.08 µM

**Q.** What about the TGI (MDA-MB-435) of the same compound?
**A.** > 100 µM

**Q.** What about the CC50 (MDA-MB-435; [1]) of the same compound?
**A.** > 100 µM

**Q.** And the GI50 (SK-MEL-2)?
**A.** 11 µM

**Q.** What about the TGI (SK-MEL-2) of the same compound?
**A.** 59.3 µM

**Q.** What about the CC50 (SK-MEL-2; [1]) of the same compound?
**A.** > 100 µM
